From article PMC7228743 (Science Advances, 2020)

How the values were obtained:
hGLP-1R = hGLP-1R (Homo sapiens, UniProt P43220); assay: In vitro GLP-1R activation assay; assay type: cell-based; settings: ratio of cAMP EC50 values, 39.79 nM versus […]
Serum stability assay = assay type: in vitro ADME; settings: 25% (v/v) pooled human serum, 37°C, 24 hours; RP-HPLC peak area at 215 nm
Procedure, shortened: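 Peptides dissolved in H2O/MeCN (70:30 v/v), diluted into 25% (v/v) aqueous pooled serum from human male AB plasma, and held at 37°C for 24 hours. Samples were quenched with an equal volume of MeCN on ice for 20 min, then centrifuged at 4°C for 15 min. Supernatant was diluted in H2O (0.1% TFA) to 0.1 mg/ml and run on RP-HPLC. Intact peptide was taken from the elution peak area at 215 nm.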

hGLP-1R, sequence (P43220 24-463): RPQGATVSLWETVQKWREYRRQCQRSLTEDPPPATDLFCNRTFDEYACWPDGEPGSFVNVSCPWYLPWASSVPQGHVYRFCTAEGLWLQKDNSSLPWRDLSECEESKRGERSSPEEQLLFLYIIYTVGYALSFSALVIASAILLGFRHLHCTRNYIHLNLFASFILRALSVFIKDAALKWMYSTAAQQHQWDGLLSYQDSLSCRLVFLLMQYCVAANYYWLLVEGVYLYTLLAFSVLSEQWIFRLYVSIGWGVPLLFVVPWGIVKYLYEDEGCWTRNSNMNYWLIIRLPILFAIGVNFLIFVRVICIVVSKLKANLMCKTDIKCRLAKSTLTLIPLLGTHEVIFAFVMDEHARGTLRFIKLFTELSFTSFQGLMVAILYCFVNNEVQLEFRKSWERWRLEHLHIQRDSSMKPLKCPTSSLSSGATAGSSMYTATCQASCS

| Compound | Potency of 3 relative to capped GLP-1 2 (fold lower) (hGLP-1R) | Stability in the presence of serum (in words) (Serum stability assay) |
| --- | --- | --- |
| CC[C@H](C)[C@@H](CN(CC(=O)N[C@@H](Cc1c[nH]c2ccccc12)CN(CC(=O)N[C@H](CN(CC(=O)NCCN(CC(N)=O)S(=O)(=O)CCN)S(=O)(=O)CCN)C(C)C)S(=O)(=O)CC(C)C)S(C)(=O)=O)NC(=O)CN(C[C@H](CCC(=O)O)NC(=O)CN(C[C@H](C)NC(=O)CN(C[C@H](CCCCN)NC(=O)CN(C[C@H](CCC(=O)O)NC(=O)CN(C[C@H](Cc1ccc(O)cc1)NC(=O)CN(C[C@H](CO)NC(=O)CN(C[C@H](CC(=O)O)NC(=O)CN(C[C@@H](NC(=O)CN(C[C@@H](NC(=O)CN(C[C@H](CCC(=O)O)NC(=O)CN(C[C@H](Cc1ccccc1)NC(C)=O)S(C)(=O)=O)S(C)(=O)=O)[C@@H](C)O)S(=O)(=O)Cc1ccccc1)[C@@H](C)O)S(C)(=O)=O)S(=O)(=O)CC(C)C)S(C)(=O)=O)S(=O)(=O)CC(C)C)S(C)(=O)=O)S(C)(=O)=O)S(=O)(=O)CCN)S(=O)(=O)Cc1ccccc1 [compound 3] | ~ 10 fold | remarkable stability |
| CC[C@H](C)[C@@H](CN(CC(=O)N[C@@H](Cc1c[nH]c2ccccc12)CN(CC(=O)N[C@H](CN(CC(=O)NCCN(CC(N)=O)S(=O)(=O)CCN)S(=O)(=O)CCN)C(C)C)S(=O)(=O)CC(C)C)S(C)(=O)=O)NC(=O)CN(C[C@H](CCC(=O)O)NC(=O)CN(C[C@H](C)NC(=O)CN(C[C@H](CCCCN)NC(=O)CN(C[C@H](CCC(=O)O)NC(=O)CN(C[C@H](Cc1ccc(O)cc1)NC(=O)CN(C[C@H](CO)NC(=O)CN(C[C@H](CC(=O)O)NC(=O)CN(C[C@@H](NC(=O)CN(C[C@@H](NC(=O)CN(C[C@H](CCC(=O)O)NC(=O)CN(C[C@H](Cc1ccccc1)NC(C)=O)S(C)(=O)=O)S(C)(=O)=O)[C@@H](C)O)S(=O)(=O)Cc1ccccc1)[C@@H](C)O)S(C)(=O)=O)S(=O)(=O)CC(C)C)S(=O)(=O)c1ccc(OC)cc1)S(=O)(=O)CC(C)C)S(C)(=O)=O)S(C)(=O)=O)S(=O)(=O)CCN)S(=O)(=O)Cc1ccccc1 [compound 5] | – | remarkable stability |
